Measurements: ChEMBL document CHEMBL3585292, “Anti-dormant mycobacterial activity and target analysis of nybomycin produced by a marine-derived Streptomyces sp” (2015)
≈ marks a conversion by molar mass, not a printed value.

Assays:
[1] = test system: Mycobacterium tuberculosis; test: Antibacterial activity against Mycobacterium bovis BCG under aerobic condition after 7 days by MTT assay; type: functional; conditions: variant bovis BCG, 168 h
In short: (§1)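 MTT microdilution. Mid-log bacilli in 7H9 with 10% OADC, 0.5% glycerol, 0.05% Tween 80, seeded at 1 × 10⁴ CFU/0.1 mL (M. smegmatis) or 1 × 10⁵ CFU/0.1 mL (BCG, M. tuberculosis), then serially diluted sample added. Aerobic incubation at 37 °C; hypoxic incubation at 37 °C under N2 with 0.2% O2. MTT (0.5 mg/mL, 50 µL) added for 12 h more, OD560 read to give MIC.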

[2] = test system: Mycobacterium tuberculosis; test: Antibacterial activity against Mycobacterium bovis BCG under hypoxic condition after 14 days by MTT assay; type: functional; conditions: variant bovis BCG, 336 h; in short: as §1

| SMILES | MIC [1] | MIC [2] |
| --- | --- | --- |
| COC(=O)CCCc1cn(CCOCCOCCOCCOCCOCCOCCOCCOCCOCCOCCNC(=O)CCCC[C@@H]2SC[C@@H]3NC(=O)N[C@@H]32)nn1 | > 200 µg/mL | > 200 µg/mL |
| Cc1cc(=O)n2c3c(c4c(cc13)c(COC(=O)CCCc1cn(CCOCCOCCOCCOCCOCCOCCOCCOCCOCCOCCNC(=O)CCCC[C@@H]3SC[C@@H]5NC(=O)N[C@@H]53)nn1)cc(=O)n4C)OC2 | 12.5 µg/mL (≈ 10.9 µM) | 6.25 µg/mL (≈ 5.46 µM) |
| NNC(=O)c1ccncc1 [ISONIAZID] | 0.05 µg/mL (≈ 0.365 µM) | > 100 µg/mL |
| Cc1cc(=O)n2c3c(c4c(cc13)c(CO)cc(=O)n4C)OC2 | 1 µg/mL (≈ 3.35 µM) | 1 µg/mL (≈ 3.35 µM) |
